# Apaf1 activ: activates human Apaf-1 apoptosome; O14727; Apaf-1 apoptosome caspase-3 activation, DEVD-Rh110 fluorescence; active compounds read low; activity change, negative = activation, % at 20 µM; 330,000 compounds, 0.31% hits;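 active = activity change at or below -40% at 20 µM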
# Target sequence (O14727 whole entry, looked up): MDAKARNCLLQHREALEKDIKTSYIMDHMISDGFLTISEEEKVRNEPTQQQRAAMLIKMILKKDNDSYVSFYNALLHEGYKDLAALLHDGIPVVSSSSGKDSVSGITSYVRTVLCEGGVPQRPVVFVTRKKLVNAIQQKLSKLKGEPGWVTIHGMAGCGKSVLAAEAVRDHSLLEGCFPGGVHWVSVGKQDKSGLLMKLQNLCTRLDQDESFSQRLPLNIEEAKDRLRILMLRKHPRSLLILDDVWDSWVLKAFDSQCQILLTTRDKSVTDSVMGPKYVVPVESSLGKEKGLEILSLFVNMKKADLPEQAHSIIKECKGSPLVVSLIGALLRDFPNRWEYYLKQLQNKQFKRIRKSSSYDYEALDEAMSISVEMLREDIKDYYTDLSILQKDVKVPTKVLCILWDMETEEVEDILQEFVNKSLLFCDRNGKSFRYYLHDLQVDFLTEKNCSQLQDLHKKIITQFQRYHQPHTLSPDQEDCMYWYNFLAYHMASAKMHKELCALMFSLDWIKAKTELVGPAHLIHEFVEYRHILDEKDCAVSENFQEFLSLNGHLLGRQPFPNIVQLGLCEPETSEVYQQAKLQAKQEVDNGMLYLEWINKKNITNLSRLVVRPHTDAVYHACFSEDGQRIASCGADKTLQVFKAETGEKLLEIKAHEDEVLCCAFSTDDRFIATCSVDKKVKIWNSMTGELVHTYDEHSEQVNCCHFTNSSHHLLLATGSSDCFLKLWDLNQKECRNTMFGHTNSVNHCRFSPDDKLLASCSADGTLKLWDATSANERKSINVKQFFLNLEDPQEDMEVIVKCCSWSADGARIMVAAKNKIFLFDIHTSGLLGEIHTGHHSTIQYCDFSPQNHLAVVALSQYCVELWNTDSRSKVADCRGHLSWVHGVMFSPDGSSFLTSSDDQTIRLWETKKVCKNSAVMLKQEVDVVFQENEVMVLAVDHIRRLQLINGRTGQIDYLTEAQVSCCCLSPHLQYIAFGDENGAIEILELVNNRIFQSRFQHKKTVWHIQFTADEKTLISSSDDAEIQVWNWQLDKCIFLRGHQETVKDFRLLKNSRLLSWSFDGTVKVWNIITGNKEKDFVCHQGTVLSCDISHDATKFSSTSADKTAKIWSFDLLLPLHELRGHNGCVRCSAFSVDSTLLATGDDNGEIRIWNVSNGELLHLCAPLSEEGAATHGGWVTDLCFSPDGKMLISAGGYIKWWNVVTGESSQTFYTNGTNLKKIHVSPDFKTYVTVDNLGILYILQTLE
#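 Schedule: 30 min preincubation, 50 min reaction, room temperature / System: biochemical Apaf-1 apoptosome reconstitution / Medium: 20 mM HEPES pH 7.5 with CHAPS, BSA / Evaluation: Caspase-3 cleavage activity downstream of Apaf-1 activation / Detection: Caspase-3-released Rh110 fluorescence, 540 nm emission, 480 nm excitation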
# Numbers without * were called inactive. The list is a sample of the results.
SMILES,Apaf1 activ
Cc1cc(C)c2sc(N(CCCN(C)C)C(=O)c3ccc(S(=O)(=O)N(C)C4CCCCC4)cc3)nc2c1,40.1
C#CCOCCOCCOCCNc1nc(N2CCN(C(=O)CCCCCCCCCCNC(=O)Cn3cc(C[C@@H](C)O)nn3)CC2)nc(N2CCN(C(=O)CCCCCCCCCCNC(=O)[C@H](CCCN=C(N)N)n3cc(C[C@@H](C)CC)nn3)CC2)n1,62.0
Cn1c(-c2sccc2OCc2ccccc2)n[nH]c1=S,-289.1*
CCC[C@@H](CN1CCC[C@H]1CN1C(N)=NC[C@H]1CC(C)C)N1C[C@@H](Cc2ccccc2)N(CCCC2CCCC2)C1=N,59.0
Cc1c(C#N)c(=O)oc2ccc3ccccc3c12,-97.5*
COC(=O)CCC(=O)OC1(C)C(=O)C=C2C=C(C3CC3)N(CCc3ccccn3)C=C2C1=O (configuration not stated),53.2
CCCCCc1cc(=O)oc2c(C(CCN3CCCCC3)c3ccc4c(c3)OCO4)c(OC)cc(OC)c12 (configuration not stated),65.9
COc1ccc(NS(=O)(=O)c2cccc(C(=O)N/N=C/c3cn(-c4ccccc4)nc3-c3ccc(OC)cc3)c2)cc1,-44.6*
COc1ccc(CN(C)C(=O)c2ccc(OCC(=O)Nc3cccc(C(F)(F)F)c3)c(OC)c2)c(OC)c1,44.9
CCCCCCCCNC(C)C(O)c1ccc(SC(C)C)cc1 (configuration not stated),57.8
CCN(CCO)c1ccc(NC(=S)Nc2cccc(S(=O)(=O)N(C)C)c2)cc1,42.9
Cc1cc(NC(=O)CSCC(=O)Nc2ccc(C)c(C)c2)no1,53.7
CC(=O)[C@H]1[C@H](c2cccc(Cl)c2)C(C#N)(C#N)[C@@H]2c3ccccc3C=CN21,55.9
COc1ccc(NC(=O)Nc2ccc(O)c3ccccc23)cc1,51.7
O=C(c1cccs1)[C@@H]1[C@@H]2C(=O)N(Cc3ccc4c(c3)OCO4)C(=O)[C@@H]2C2c3ccccc3C=CN21 (some centres not stated),81.9
COc1cc2nc(Nc3ccc(C)c(Cl)c3)nc(N)c2cc1OC,45.1
CCc1ccc2nc(NC(=O)CSCc3c(C)noc3C)sc2c1,45.6
CN(Cc1c(F)cccc1Cl)C(=O)c1ccc(COc2ccccc2)cc1,53.4
CCCc1ccc2oc(C(=O)NCCc3nc(C(=O)OCC)cs3)c(C)c2c1,40.8
COc1ccccc1Oc1c(C)oc2c(CN3CCN(C)CC3)c(O)ccc2c1=O,-594.9*
N#Cc1c(N2CCCC2)nc(N)c2c(N)nc(N3CCCC3)cc12,98.1
Cc1c(CCOC(=O)C2C3CC4CC(C3)CC2C4)sc[n+]1CC(=O)c1ccc(Br)cc1 (configuration not stated),50.2
c1ccc(C2(CN3CCNC[C@H]3Cc3cccc4ccccc34)CC2)cc1,53.0
CC(C)(C)NS(=O)(=O)c1ccc(CCC(=O)O)cc1,-99.4*
CCC1(c2ccccc2)NC(=O)N(CC(=O)Nc2cc(Cl)ccc2N2CCN(C)CC2)C1=O (configuration not stated),58.2
SMILES,Apaf1 activ
COc1cc(CCc2ccccc2)c(C(=O)O)c(O)c1C/C=C(/C)CCC=C(C)C,43.3
CCCOc1ccc(C2C(C(=O)c3ccco3)=C(O)C(=O)N2CCN2CCOCC2)cc1OC (configuration not stated),-492.2*
CCN(CC)c1ccc(C=Nc2ccc(N(C)C)cc2)c(O)c1,44.5
CSc1ccccc1NC(=O)c1cc(S(=O)(=O)N(C)C)ccc1N1CCCC1,51.6
CN1CCc2cccc3c2[C@H]1Cc1ccc(O)c(O)c1-3,42.2
c1ccc(-c2sc3ccccc3c2-c2ccc(OCCN3CCCCC3)cc2)cc1,52.5
COC(=O)C1=C(C)N(Cc2ccccc2)C(=NCC(C)C)N[C@H]1c1cccc(F)c1,43.8
CCOc1ccc(OCCSc2ccc(S(=O)(=O)N3CCN(C)CC3)cn2)cc1,55.0
Cc1[nH]n(-c2ccccc2)c(=O)c1/C=N/Nc1nncc(-c2ccccc2)n1,81.2
Cc1ccc(NC(=S)Nc2cccc3cnccc23)c(C)c1,96.4
CCCCC(=O)NC(c1ccc(C(C)C)cc1)c1ccc2cccnc2c1O (configuration not stated),-462.6*
CC(=O)c1cccc(N(CC(=O)Nc2ccccc2C(=O)N2CCCC2)S(C)(=O)=O)c1,-322.7*
Cc1[nH]n(-c2ccccc2)c(=O)c1/C=N/N(C)c1ccccc1,79.8
Nc1c(C(=O)NCc2ccc(F)cc2)c2nc3ccccc3nc2n1CCCN1CCOCC1,59.2
COc1cc(NC(C)CCCN)c2ncccc2c1Oc1ccccc1 (configuration not stated),70.0
O=C(NC(C(=O)N/N=C/c1cc([N+](=O)[O-])ccc1O)c1n[nH]c(=O)c2ccccc12)c1ccccc1 (configuration not stated),-438.5*
CCN(Cc1ccccc1)S(=O)(=O)c1ccc(C(=O)N(CCCN(C)C)c2nc3cc(OC)ccc3s2)cc1,40.0
COc1ccc2cc3cc(C(=O)NCCCN4CCc5ccccc5C4)sc3nc2c1,42.0
CCN(CC)c1ccc(NC(=O)CCS(=O)(=O)c2ccc(Br)cc2)c(C)c1,-136.4*
O=C(OCC(=O)N1CCN(S(=O)(=O)c2ccc(Cl)cc2)CC1)c1ccc([N+](=O)[O-])o1,69.1
CCC(=O)N(CCc1ccccc1C)Cc1cc2cc3c(cc2[nH]c1=O)OCO3,40.6
CCC12CCCN3CCc4c(n(c5ccccc45)C(O)(C(=O)OC)C1)C32 (configuration not stated),40.9
C#CCOCCOCCOCCNc1nc(N2CCN(C(=O)CCCCCCCCCCNC(=O)[C@H](CO)n3cc(CCCSC)nn3)CC2)nc(N2CCN(C(=O)CCCCCCCCCCNC(=O)[C@H](CCCCN)n3cc(CCO)nn3)CC2)n1,73.7
Oc1c(Br)cc(Br)cc1C=Nc1ccc2[nH]ncc2c1,83.8
Cc1cccc(C)c1NC(=O)CN(C)C(=O)c1ccccc1SCC(=O)N1CCCC1,42.0
SMILES,Apaf1 activ
O=C(c1ccco1)N1CCN(C(=O)c2cn(-c3ccccc3)nc2-c2ccc(F)cc2)CC1,72.0
COc1ccc2c(c1)Cc1sc(NC(=O)c3ccco3)nc1-2,85.4
COc1ccc(-c2cc(C(F)(F)F)n3ncc(C(=O)NCC4CCCO4)c3n2)cc1OC (configuration not stated),-495.9*
COC(=O)C1=C(C)N(Cc2ccccc2)C(=NCc2ccccc2)N[C@H]1c1cccc(F)c1,41.2
N#Cc1c(NCCO)nc(NCc2ccccc2)c2c1CCN(Cc1ccccc1)C2,60.0
Cc1noc(C)c1S(=O)(=O)N1CCN(C(c2ccccc2)c2ccc(Cl)cc2)CC1 (configuration not stated),-108.2*
CC/C(=N/Nc1ccccc1C)c1cnnc(SC)n1,40.7
Cc1c(C(=O)Nc2ccc(S(=O)(=O)N(C)C3CCN(C)CC3)cc2)oc2ccccc12,52.6
CN[C@H]1CC[C@@H](c2ccc(Cl)c(Cl)c2)c2ccccc21,50.0
CCc1ccccc1OC[C@@H](O)CN[C@H]1CCCc2ccccc21,46.0

# Assay outcomes (PubChem BioAssay)
